Laboratory results published in ChEMBL document CHEMBL1944618, “Synthesis and antifungal activity of a new series of 2-(1H-imidazol-1-yl)-1-phenylethanol derivatives” (Eur J Med Chem, 2012).
In brackets after ≈: the same amount, converted by molar mass.

Columns and labels:
[1] = tested on: Pichia kudriavzevii; assay: Ratio MIC for fluconazole to compound for Candida krusei after 48 hrs by M27-A3 CLSI method; format: functional
[2] = tested on: Candida parapsilosis; assay: Antifungal activity against Candida parapsilosis DSM 11224 after 48 hrs by M27-A3 CLSI method; format: functional
How it was run: (§1)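 Broth microdilution in RPMI 1640, two-fold serial dilutions, final test range 0.125–64 µg mL-1 (fluconazole reference 0.0078–128 µg mL-1). Inoculum 1.0×10^3–1.5×10^3 cells mL-1 from yeasts grown 24 h at 35 °C on Sabouraud dextrose agar. Incubation 35 °C, read at 48 h. MIC = lowest concentration giving >50% turbidity decrease versus growth control. Run three times in triplicate. C. parapsilosis ATCC22019 served as QC.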

[3] = tested on: Pichia kudriavzevii; assay: Antifungal activity against Candida krusei PMC 0613 after 48 hrs by M27-A3 CLSI method; format: functional; how it was run: as §1
[4] = tested on: Candida albicans; assay: Antifungal activity against Candida albicans ATCC 24433 after 48 hrs by M27-A3 CLSI method; format: functional; how it was run: as §1
[5] = tested on: Candida tropicalis; assay: Antifungal activity against Candida tropicalis DSM11953 after 48 hrs by M27-A3 CLSI method
[6] = tested on: Pichia kudriavzevii; assay: Ratio MIC for fluconazole to compound for Candida krusei PMC 0613 after 48 hrs by M27-A3 CLSI method; format: functional
[7] = tested on: Pichia kudriavzevii; assay: Ratio MIC for fluconazole to compound for Candida krusei PMC0613 after 48 hrs by M27-A3 CLSI method
[8] = tested on: Candida albicans; assay: Antifungal activity against Candida albicans ATCC 10231 after 48 hrs by M27-A3 CLSI method; format: functional; details: ATCC 10231, 48 h; how it was run: as §1
[9] = tested on: Candida; assay: Antifungal activity against Candida sp. after 48 hrs by M27-A3 CLSI method; format: functional; how it was run: as §1
[10] = tested on: Candida parapsilosis; assay: Antifungal activity against Candida parapsilosis after 48 hrs by M27-A3 CLSI method; format: functional; details: Lodderomyces parapsilosis; how it was run: as §1
[11] = tested on: Candida albicans; assay: Antifungal activity against Candida albicans ATCC 3153 after 48 hrs by M27-A3 CLSI method; format: functional; details: ATCC 3153, 48 h; how it was run: as §1
[12] = tested on: Nakaseomyces glabratus; assay: Antifungal activity against Candida glabrata PMC 0805 after 48 hrs by M27-A3 CLSI method; format: functional; details: PMC 0805, 48 h; how it was run: as §1
[13] = tested on: Candida tropicalis; assay: Antifungal activity against Candida tropicalis DSM 11953 after 48 hrs by M27-A3 CLSI method; format: functional; details: DSM 11953, 48 h; how it was run: as §1
[14] = tested on: Candida albicans; assay: Antifungal activity against Candida albicans after 48 hrs by M27-A3 CLSI method; format: functional; how it was run: as §1
[15] = tested on: Candida parapsilosis; assay: Antifungal activity against Candida parapsilosis ATCC 22019 after 48 hrs by M27-A3 CLSI method; format: functional; details: Lodderomyces parapsilosis, ATCC 22019, 48 h; how it was run: as §1
[16] = Selectivity index, ratio of CC50 for human U937 cells to MIC for Candida Sp.; format: functional, U-937
How it was run: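 SI = CC50 from the 48 h U937 MTT assay divided by the mean MIC across all Candida species. That MIC comes from CLSI M27-A3 broth microdilution in RPMI 1640, 35 °C, read at 48 h.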

[17] = tested on: Pichia kudriavzevii; assay: Antifungal activity against Candida krusei DSM 6128 after 48 hrs by M27-A3 CLSI method; format: functional; details: DSM 6128, 48 h; how it was run: as §1
[18] = tested on: Candida albicans; assay: Antifungal activity against Candida albicans ATCC 76615 after 48 hrs by M27-A3 CLSI method; format: functional; details: ATCC 76615, 48 h; how it was run: as §1
[19] = tested on: Nakaseomyces glabratus; assay: Antifungal activity against Candida glabrata after 48 hrs by M27-A3 CLSI method; format: functional; how it was run: as §1
[20] = tested on: Pichia kudriavzevii; assay: Antifungal activity against Candida krusei after 48 hrs by M27-A3 CLSI method; format: functional; how it was run: as §1
[21] = Cytotoxicity against human U937 cells after 48 hrs by MTT assay; format: cell-based, U-937
How it was run: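 U937 human monocytic cells, 2×10^4 per well, in phenol-red-free RPMI 1640 with 10% FBS, L-glutamine, penicillin and streptomycin. Exposed 48 h at 37 °C, 5% CO2, to compounds dissolved in DMSO at final 8–128 µg mL-1, at least five concentrations, each in three replicates. MTT added for 3–4 h, crystals dissolved, OD read at 570 nm. CC50 taken against DMSO-only control. Means ± SD from three independent experiments.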

[22] = tested on: Candida tropicalis; assay: Antifungal activity against Candida tropicalis after 48 hrs by M27-A3 CLSI method; format: functional; how it was run: as §1
[23] = tested on: Candida tropicalis; assay: Antifungal activity against Candida tropicalis PMC 0910 after 48 hrs by M27-A3 CLSI method; format: functional; details: PMC 0910, 48 h; how it was run: as §1

## O=C(OC(Cn1ccnc1)c1ccc(F)cc1)c1ccc(-c2ccccc2)cc1 (single isomer, unassigned; (-))
[1]
  Ratio: 90
[2]
  MIC: 0.08 µg/mL (≈ 0.207 µM)
[3]
  MIC: 0.125 µg/mL (≈ 0.323 µM)
[4]
  MIC: 0.125 µg/mL (≈ 0.323 µM)
[5]
  MIC: 0.27 µg/mL (≈ 0.699 µM)
[6]
  Ratio: 90
[7]
  Ratio: 90

## O=C(OC(Cn1ccnc1)c1ccc(F)cc1)c1ccc(-c2ccccc2)cc1 (racemic)
[1]
  Ratio: 11
[8]
  MIC: 8 µg/mL (≈ 20.7 µM)
[9]
  MIC: 2.5 µg/mL (≈ 6.47 µM)
  MIC50: 1 µg/mL (≈ 2.59 µM)
  MIC90: 8 µg/mL (≈ 20.7 µM)
[10]
  MIC: 1.3 µg/mL (≈ 3.36 µM)
[11]
  MIC: 0.25 µg/mL (≈ 0.647 µM)
[2]
  MIC: 0.42 µg/mL (≈ 1.09 µM)
[3]
  MIC: 0.83 µg/mL (≈ 2.15 µM)
[12]
  MIC: 1 µg/mL (≈ 2.59 µM)
[13]
  MIC: 1 µg/mL (≈ 2.59 µM)
[14]
  MIC: 4.4 µg/mL (≈ 11.4 µM)
  MIC50: 4 µg/mL (≈ 10.4 µM)
  MIC90: 8 µg/mL (≈ 20.7 µM)
[15]
  MIC: 2 µg/mL (≈ 5.18 µM)
[16]
  Selectivity Index: 12
[17]
  MIC: 4 µg/mL (≈ 10.4 µM)
[4]
  MIC: 1.5 µg/mL (≈ 3.88 µM)
[18]
  MIC: 4 µg/mL (≈ 10.4 µM)
[19]
  MIC: 1 µg/mL (≈ 2.59 µM)
[5]
  MIC: 2.17 µg/mL (≈ 5.62 µM)
[20]
  MIC: 2.25 µg/mL (≈ 5.82 µM)
[21]
  CC50 at 48 h: 41.5 µg/mL (≈ 107 µM)
[22]
  MIC: 4.08 µg/mL (≈ 10.6 µM)

## O=C(OC(Cn1ccnc1)c1ccccc1)c1ccc(-c2ccccc2)cc1 (racemic)
[1]
  Ratio: 5
[8]
  MIC: 1 µg/mL (≈ 2.71 µM)
[9]
  MIC: 2.1 µg/mL (≈ 5.7 µM)
  MIC50: 0.5 µg/mL (≈ 1.36 µM)
  MIC90: 4 µg/mL (≈ 10.9 µM)
[10]
  MIC: 0.7 µg/mL (≈ 1.9 µM)
[11]
  MIC: 0.25 µg/mL (≈ 0.679 µM)
[2]
  MIC: 0.33 µg/mL (≈ 0.896 µM)
[3]
  MIC: 0.67 µg/mL (≈ 1.82 µM)
[12]
  MIC: 4 µg/mL (≈ 10.9 µM)
[13]
  MIC: 0.25 µg/mL (≈ 0.679 µM)
[14]
  MIC: 3.7 µg/mL (≈ 10 µM)
  MIC50: 1 µg/mL (≈ 2.71 µM)
  MIC90: 8 µg/mL (≈ 21.7 µM)
[15]
  MIC: 2 µg/mL (≈ 5.43 µM)
[16]
  Selectivity Index: >44.1
[17]
  MIC: 2 µg/mL (≈ 5.43 µM)
[4]
  MIC: 0.37 µg/mL (≈ 1 µM)
[18]
  MIC: 4 µg/mL (≈ 10.9 µM)
[19]
  MIC: 4 µg/mL (≈ 10.9 µM)
[5]
  MIC: 0.58 µg/mL (≈ 1.57 µM)
[20]
  MIC: 4.7 µg/mL (≈ 12.8 µM)
[21]
  CC50 at 48 h: > 128 µg/mL
[22]
  MIC: 0.5 µg/mL (≈ 1.36 µM)

## O=C(OC(Cn1ccnc1)c1ccc(Cl)cc1)c1ccc(-c2ccccc2)cc1 (racemic)
[1]
  Ratio: 7
[8]
  MIC: 1 µg/mL (≈ 2.48 µM)
[9]
  MIC: 1.9 µg/mL (≈ 4.72 µM)
  MIC50: 1 µg/mL (≈ 2.48 µM)
  MIC90: 4 µg/mL (≈ 9.93 µM)
[10]
  MIC: 1.05 µg/mL (≈ 2.61 µM)
[11]
  MIC: 0.125 µg/mL (≈ 0.31 µM)
[2]; Lodderomyces parapsilosis, DSM 11224, 48 h, read-out: MIC
  MIC: 0.25 µg/mL (≈ 0.621 µM)
[3]; Pichia kudriavzevii, PMC 0613, 48 h, read-out: MIC
  MIC: 1 µg/mL (≈ 2.48 µM)
[12]
  MIC: 1 µg/mL (≈ 2.48 µM)
[13]
  MIC: 0.125 µg/mL (≈ 0.31 µM)
[14]
  MIC: 1.7 µg/mL (≈ 4.22 µM)
  MIC50: 1 µg/mL (≈ 2.48 µM)
  MIC90: 4 µg/mL (≈ 9.93 µM)
[23]
  MIC: 1 µg/mL (≈ 2.48 µM)
[15]
  MIC: 1 µg/mL (≈ 2.48 µM)
[16]
  Selectivity Index: 49.1
[17]
  MIC: 4 µg/mL (≈ 9.93 µM)
[4]; Candida albicans, ATCC 24433, 48 h, read-out: MIC
  MIC: 0.25 µg/mL (≈ 0.621 µM)
[18]
  MIC: 4 µg/mL (≈ 9.93 µM)
[19]
  MIC: 1 µg/mL (≈ 2.48 µM)
[20]
  MIC: 3.7 µg/mL (≈ 9.18 µM)
[21]
  CC50 at 48 h: 88.3 µg/mL (≈ 219 µM)
[22]
  MIC: 0.89 µg/mL (≈ 2.21 µM)

## O=C(OC(Cn1ccnc1)c1ccccc1)c1ccc(-c2ccccc2)cc1 (single isomer, unassigned; (-))
[1]
  Ratio: 30
[2]
  MIC: 0.125 µg/mL (≈ 0.339 µM)
[3]
  MIC: 0.37 µg/mL (≈ 1 µM)
[4]
  MIC: 0.15 µg/mL (≈ 0.407 µM)
[5]
  MIC: 0.15 µg/mL (≈ 0.407 µM)
[6]
  Ratio: 30
[7]
  Ratio: 30
